The results in this text go back to ChEMBL document CHEMBL3853316 (J Med Chem, 2016).

Data set [1] can be described thus: Half life in human liver microsomes. The format is ADME. Background: Liver microsomes are vesicles of endoplasmic reticulum, rich in cytochrome P450 enzymes.
Data set [2] can be described thus: Half life in dog liver microsomes. The format is ADME, Canis lupus familiaris.
The nature of data set [3]: Half life in rat liver microsomes. The format is ADME.
Data set [4] is described as follows: Oral bioavailability in dog at 1 mg/kg. The format is ADME, organism-based, Canis lupus familiaris. As to conditions: in vivo. Summed up:
(§1)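 Dogs (n = 3) were dosed at 0.2 mg/kg iv and 1.0 mg/kg po for pharmacokinetic parameters.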

The nature of data set [5]: Dissociation constant, pKa of the compound in methanol/water by spectrophotometric titration method. The format is physicochemical.
A short description of data set [6]: Clearance in dog at 0.2 mg/kg, iv and 1 mg/kg, po. The format is ADME, organism-based, Canis lupus familiaris. Particulars: in vivo. An outline of the steps: as §1
Data set [7] can be described thus: Volume of distribution at steady state in dog at 0.2 mg/kg, iv and 1 mg/kg, po. The format is ADME, organism-based, Canis lupus familiaris. Particulars: in vivo, read-out: Vdss. An outline of the steps: as §1
A short description of data set [8]: Half life in dog at 0.2 mg/kg, iv and 1 mg/kg, po. The format is ADME, organism-based, Canis lupus familiaris. As to conditions: in vivo. Summed up: as §1

With `Cc1cc2ccc1[C@@H](C)COC(=O)Nc1ccc(OC(F)(F)F)c(c1)CN(C)C(=O)[C@@H]2Nc1ccc2c(N)nccc2c1`, the figures for the half-life in data set [1], in data set [2] and in data set [3] were 130 min, 140 min and 37 min, respectively. The bioavailability – broadly, dose-corrected exposure relative to a reference, in per cent – in data set [4] was determined as 22%.

Regarding `Cc1cc2ccc1[C@@H](C)COC(=O)Nc1ccc(S(=O)(=O)C3CC3)c(c1)CN(C)C(=O)[C@@H]2Nc1ccc2c(N)ncc(F)c2c1`, the half-life (as a rule, the time needed for the level to fall by half in the phase considered) in data set [1] was 45 min; in data set [2], 26 min; in data set [3], 1.9 min; in data set [8], 480 min. In data set [4], this compound registered a bioavailability of 40%. The pKa – broadly, the pH at which an ionisable group is half protonated – in data set [5] amounted to 7.1. The same compound displayed a clearance in data set [6] of 8 mL/min/kg. Moreover, in data set [7], the Vd stood at 5 L/kg.

In the case of `Cc1cc2ccc1[C@@H](C)COC(=O)Nc1ccc(S(=O)(=O)C3CC3)c(c1)CN(C)C(=O)[C@@H]2Nc1cc(F)c2c(N)nccc2c1`, the half-life in data set [1] was 120 min; in data set [2] it was 39 min; in data set [3], 3.3 min; in data set [8] it was 480 min. The bioavailability in data set [4] worked out at 24%. The compound further registered a pKa in data set [5] of 8. In data set [6], this compound showed a clearance of 13 mL/min/kg. The Vd in data set [7] came to 8 L/kg.

On to `Cc1cc2ccc1[C@@H](C)COC(=O)Nc1ccc(S(=O)(=O)C3CC3)c(c1)CN(C)C(=O)[C@@H]2Nc1cc2ccnc(N)c2cc1F`, for which the half-life in data set [1] was 95 min; in data set [2], 7 min; in data set [3], 10 min; in data set [8] it was 360 min. In addition, the bioavailability in data set [4] is less than 1%. The clearance in data set [6] came to 11 mL/min/kg. Further, the Vd in data set [7] amounted to 4 L/kg.

Turning to `Cc1cc2ccc1[C@@H](C)COC(=O)Nc1ccc(S(=O)(=O)C3CC3)c(c1)CN(C)C(=O)[C@@H]2Nc1ccc2c(N)nccc2c1`, the half-life in data set [1] was more than 120 min; in data set [2] it was 110 min; in data set [3], 12 min. The bioavailability in data set [4] worked out at 1%. The compound also came in with a pKa in data set [5] of 8.7.
